Pf gamet viab: P. falciparum stage V gametocyte viability inhibition | P. falciparum stage V gametocytes, ATP luminescence, 24 h | inhibition, % at 10.9 µM | 150,000 compounds, 0.065% hits | AID 743093;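 active = inhibition above the mean plus 3 SD of compounds within the control limits, set per campaign, cut at about 38% in these data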
FLuc inhib CS: counter-screen for luciferase assay inhibitors: firefly luciferase inhibition; P08659; ATPLite firefly luciferase biochemical luminescence, 10 min; inhibition, % at 10 µM; 200,000 compounds, 1.5% hits; AID 1006;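 active = inhibition above about 50% when tested at 10 µM, limit read from the data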
Target sequence (P08659 whole entry, looked up): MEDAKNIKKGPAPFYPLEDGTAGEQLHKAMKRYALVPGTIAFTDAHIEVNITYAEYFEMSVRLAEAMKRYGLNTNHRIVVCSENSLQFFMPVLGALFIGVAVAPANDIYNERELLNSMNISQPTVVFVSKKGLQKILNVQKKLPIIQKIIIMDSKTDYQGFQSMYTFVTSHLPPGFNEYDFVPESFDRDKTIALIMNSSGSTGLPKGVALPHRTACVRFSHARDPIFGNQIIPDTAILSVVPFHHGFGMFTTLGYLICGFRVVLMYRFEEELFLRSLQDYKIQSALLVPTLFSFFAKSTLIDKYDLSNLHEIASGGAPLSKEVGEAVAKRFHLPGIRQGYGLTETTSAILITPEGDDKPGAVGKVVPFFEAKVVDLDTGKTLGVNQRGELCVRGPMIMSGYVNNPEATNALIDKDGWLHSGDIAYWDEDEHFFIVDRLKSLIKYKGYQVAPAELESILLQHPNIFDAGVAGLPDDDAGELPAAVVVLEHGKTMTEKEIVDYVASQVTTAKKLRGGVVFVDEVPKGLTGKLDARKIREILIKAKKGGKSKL
FLuc stim CS: affects firefly luciferase, flagging false hits in luciferase stimulation screens; 200,000 tested, under 10 active; P08659; ATPlite luciferase biochemical, luminescence, 10 min; 0 = ATP-free wells, 1 = DMSO control; activation factor at 10 µM;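 active = luciferase activation factor, scaled between plate controls, of at least 2 with compound at 10 µM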
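System: luciferase plus luciferin reagent, cell-free; medium: PBS as buffer for the ATP substrate; dosing: test compounds dosed from 2 mM stocks in 100% DMSO; timing: 10 min post-reagent at room temperature; measured by: luminescence measurement of luciferase light output; evaluation: luciferase activation, seen as luminescence increase over controls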
APP 5'UTR act: APP 5'UTR luciferase reporter activation. SH-SY5Y APP 5'UTR luciferase reporter, luminescence; zero percent = DMSO vehicle wells. activation, % at 2 µM. 190,000 compounds, 1% hits;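 active = activation above a set limit, based on mean plus 3 SD of controls, cut at about 140% in these data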
NF-kB expr up: raises NF-kB expression in human neuronal cells. NF-kB reporter expression; active compounds read high. fold change at 12.5 µM. 190,000 compounds, 1.6% hits. AID 1239; in the data active = fold change above about 3.3
STAT1 act: activators of IFN-gamma induced STAT1 signaling; 200,000 compounds, 2.6% hits; NIH 3T3 STAT1-luciferase reporter, luminescence; 100% = IFN-gamma alone, no compound; activation (% of control), % at 5.5 µM;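 active = activation above the screen-wide mean activation plus 3 SD, cut at about 130% in these data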
A number is an active result; - = inactive; . = not tested or not shown. Sampled rows, rich in hits. Any-hit rate of the full collection: about 3.5%.

SMILES	Pf gamet viab	FLuc inhib CS	FLuc stim CS	APP 5'UTR act	NF-kB expr up	STAT1 act
Cc1ccc(/C=N/Nc2ccc3ccccc3n2)o1	-	87	-	183	-	-
O=C(NC1CC1)C1=C[C@@H](c2ccc(Br)cc2)C[C@@H](OCc2ccc(CO)cc2)O1	-	.	.	.	.	.
Cc1ccc(NC(=O)CCn2nnc3ccccc32)c(C)c1	.	-	-	-	-	-
Clc1ccc(Br)cc1-c1nc(-c2ccncc2)no1	.	-	-	-	-	137.0
O=C1CCCC/C1=C/Nc1ccc2c(c1)OCO2	-	-	-	-	-	141
CCOc1ccc(NS(=O)(=O)c2ccc3[nH]c(=O)[nH]c3c2)cc1	-	.	.	.	.	.
Cc1ccc(C(=O)CSc2cnc3ccccc3n2)cc1C	-	-	-	154	-	-
C[C@H]1CN(S(=O)(=O)c2ccc3c(c2)OCCO3)CCN1S(=O)(=O)c1c(F)cccc1F	-	.	.	.	.	.
COc1ncccc1-c1nnn(-c2ccccc2Br)n1	-	.	.	.	.	.
Brc1cccc(-c2nc(-c3ccncc3)no2)c1	-	-	-	-	-	-
O=C(CCn1cnc2ccccc2c1=O)Nc1nc(-c2ccc(Br)cc2)cs1	.	-	-	-	-	-
Cc1csc(NC(=O)c2ccccc2)n1	-	.	.	.	.	.
CCN(C(=O)c1cc2ccccc2oc1=O)c1ccccc1	.	-	-	-	4.7	-
Cc1ccc(/C=C(\C#N)C(=O)NCC2CCCO2)o1 (configuration not stated)	.	-	-	-	-	-
Cc1ccc(-n2nnc(-c3cccnc3)n2)cc1	-	.	.	.	.	.
O=C(c1cccs1)c1c[nH]cc1-c1ccccc1	-	.	.	.	.	.
Cc1cc2ncc(C(=O)N=CN(C)C)cn2n1	.	-	-	-	-	-
Cc1csc(NC(=O)c2cc3c(s2)-c2ccccc2OC3)n1	.	-	-	-	-	139
CN=c1scc(-c2cccs2)n1/N=C/c1ccc(O)c(O)c1O	.	98	-	-	5	-
COc1ccc(C(=O)Nc2ccc3ccccc3c2)cc1	-	.	.	.	.	.
O=C(/C=C/c1ccc2c(c1)OCO2)Nc1cccnc1	-	87	-	162	-	-
Clc1ccccc1-c1nnc(-c2ccccc2Cl)o1	.	-	-	-	3.4	-
Cc1cc(OC(=O)c2ccc3ccccc3c2)c([N+](=O)[O-])c(=O)[nH]1	-	-	-	-	-	-
O=C1CC(/C=C/c2cccnc2)=Nc2ccccc2N1	-	-	-	-	-	-
Cc1cccc(C(=O)NC2=NCCS2)c1	-	54	-	139	3.3	-
SMILES	Pf gamet viab	FLuc inhib CS	FLuc stim CS	APP 5'UTR act	NF-kB expr up	STAT1 act
COc1ccc(C(=O)Nn2c(CC(C)C)nc3cc(Cl)ccc3c2=O)c(OC)c1	-	.	.	.	.	.
COc1ccc2c(c1OC)C(=O)N(c1nc(SC)n[nH]1)C2=O	-	.	.	.	.	.
Cc1ccc(NC(=O)c2cnccn2)cc1	-	-	-	-	-	134
Cc1cc2nccc(-c3ccccn3)n2n1	-	-	-	-	-	-
Cn1c(-c2cccs2)nc2ccccc21	-	-	-	-	-	142
Cc1cccc(N2CCN(S(=O)(=O)c3ccc4c(c3)CCN4C(=O)CCC(=O)O)CC2C)c1 (configuration not stated)	.	-	-	-	-	-
N/C(=N\OC(=O)Cc1cccs1)c1ccccc1	-	-	-	-	-	137
Cc1ccc(-c2nc(SCC(=O)N(C)C3CCS(=O)(=O)C3)[nH]c2-c2ccc(C)cc2)cc1 (configuration not stated)	-	-	-	-	-	-
Cc1ccc(-c2cc(-c3cccc(F)c3)n[nH]2)c(O)c1	-	-	-	215	9.6	-
Cc1cc(Cl)ccc1NC(=S)NCc1cccs1	-	-	-	-	-	-
O=C(CSc1nnc(NC(=O)c2ccco2)s1)Nc1ccc2c(c1)OCCO2	-	55	-	-	-	-
CCC(=O)Nc1sc(C(=O)Nc2ccccc2F)c(C)c1C(=O)OC	-	-	-	-	-	131.2
O=C(Nc1cccc(NC(=O)c2ccco2)n1)c1ccco1	-	.	.	.	.	.
Cc1nc(NC(=O)c2ccc(Br)s2)sc1C(=O)N(C)C	-	-	-	-	-	138
Nc1ccc2oc(=O)c3ccccc3c2c1	.	-	-	-	-	134
